Laboratory results as given in ChEMBL document CHEMBL1135479, “Design, synthesis, and evaluation of new chemosensitizers in multi-drug-resistant Plasmodium falciparum” (2002).

Assays:
[1] = test system: Plasmodium falciparum; test: Fractional inhibitory concentration (FIC) tested against TM91C235 isolate.; type: functional
Method in brief: (§1)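 Parasite growth read by [3H]hypoxanthine incorporation in erythrocytes at 0.2% parasitemia and 1% hematocrit. Medium: folate- and PABA-free RPMI-1640 with 10% heat-inactivated human plasma or Albumax. Cultures were kept at 37 °C under 5% CO2/5% O2/90% N2, with label added at 42 h and 66 h total incubation. Counts were taken after freeze-thaw harvest, IC50 came from nonlinear logistic fits, and FIC index was derived from isobologram.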

[2] = test system: Plasmodium falciparum; test: In vitro anti-MDR effect in chloroquine and mefloquine resistant TM91C235 cell lines at 5000 ng/ml concentration; type: functional
Method in brief: (§2)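 TM91C235 P. falciparum in erythrocytes at 0.2% parasitemia and 1% hematocrit, in folate- and PABA-free RPMI-1640 with 10% heat-inactivated human plasma or Albumax. Incubated 66 h at 37 °C under 5% CO2/5% O2/90% N2, with 3H-hypoxanthine added at 42 h. Cells lysed by freezing at -70 °C and harvested; inhibition of isotope incorporation read by scintillation counting.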

[3] = (§3) Fractional inhibitory concentration (FIC) tested against RCS cells, isolate from Brazil.; type: functional, Plasmodium falciparum; method in brief: as §1
[4] = test system: Plasmodium falciparum; test: In vitro anti-MDR effect in chloroquine and mefloquine resistant TM91C235 cell lines at 500 ng/ml concentration; type: functional; method in brief: as §2
[5] = test system: Plasmodium falciparum; test: In vitro anti-MDR effect in chloroquine and mefloquine resistant TM91C235 cell lines at 50 ng/ml concentration; type: functional; method in brief: as §2
[6] = test system: Plasmodium falciparum; test: In vitro anti-MDR effect in mefloquine resistant TM91C235 cell lines at 500 ng/ml concentration in the presence of 5 ng/mL mefloquine; type: functional
Method in brief: (§4)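 Mefloquine was held at 5 ng/mL, combined with test agent. Parasites (TM91C235) were in erythrocytes at 0.2% parasitemia and 1% hematocrit, in folate/PABA-free RPMI-1640 with human plasma or Albumax. Incubation was 66 h at 37 °C in 5% CO2/5% O2/90% N2, with 3H-hypoxanthine added for the last 24 h. Incorporation was counted after freeze-lysis and harvesting.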

[7] = test system: Plasmodium falciparum; test: Fractional inhibitory concentration (FIC) against Plasmodium falciparum W2 of equimolar (1:1) combination dose with chloroquine; type: functional; method in brief: as §1
[8] = test system: Plasmodium falciparum; test: In vitro anti-MDR effect in chloroquine resistant TM91C235 cell lines at 5000 ng/ml concentration in the presence of 10 ng/mL chloroquine; type: functional
Method in brief: (§5)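 Test agent was combined with chloroquine at 10 ng/mL. TM91C235 was cultured in erythrocytes at 0.2% parasitemia and 1% hematocrit, in folate- and PABA-free RPMI-1640, for 66 h at 37 °C under 5% CO2/5% O2/90% N2. 3H-hypoxanthine was added at 42 h, and cell suppression was taken from scintillation counts of harvested lysates.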

[9] = test system: Plasmodium falciparum; test: In vitro anti-MDR effect in chloroquine resistant TM91C235 cell lines at 500 ng/ml concentration in the presence of 10 ng/mL chloroquine; type: functional; method in brief: as §5
[10] = (§6) Fractional inhibitory concentration (FIC) tested against Peruvian PC49 cells, isolate from South America; type: functional, Plasmodium falciparum; method in brief: as §1
[11] = test system: Plasmodium falciparum; test: In vitro anti-MDR effect in mefloquine resistant TM91C235 cell lines at 5000 ng/ml concentration in the presence of 5 ng/mL mefloquine; type: functional; method in brief: as §4
[12] = test system: Plasmodium falciparum; test: In vitro anti-MDR effect in chloroquine resistant TM91C235 cell lines at 50 ng/ml concentration in the presence of 10 ng/mL chloroquine; type: functional; method in brief: as §5
[13] = test system: Plasmodium falciparum; test: In vitro anti-MDR effect in mefloquine resistant TM91C235 cell lines at 50 ng/ml concentration in the presence of 5 ng/mL mefloquine; type: functional; method in brief: as §4
[14] = test system: Plasmodium falciparum; test: Fractional inhibitory concentration (FIC) (1:1 combination of compound and chloroquine) was tested in Plasmodium falciparum W2 clone.; type: functional; method in brief: as §1
[15] = test system: Plasmodium falciparum; test: Fractional inhibitory concentration (FIC) tested against TM91C235 cells, isolate from South east Asia; type: functional; method in brief: as §1
[16] = as §6; type: functional; method in brief: as §1
[17] = as §3; type: functional; method in brief: as §1
[18] = test system: Plasmodium falciparum; test: Fractional inhibitory concentration (FIC) tested against TM91C235 cells, isolate from South east Asia.; type: functional; method in brief: as §1
[19] = test system: Plasmodium falciparum; test: Fractional inhibitory concentration (FIC) against Plasmodium falciparum W2 at equimolar (1:1) combination dose with chloroquine; type: functional; method in brief: as §1

| SMILES | FIC [1] | Suppression [2] [%] | FIC [3] | Suppression [4] [%] | Suppression [5] [%] | Suppression [6] [%] | FIC [7] | Suppression [8] [%] | Suppression [9] [%] | FIC [10] | Suppression [11] [%] | Suppression [12] [%] | Suppression [13] [%] | FIC [14] | FIC [15] | FIC [16] | FIC [17] | FIC [18] | FIC [19] |
| --- | --- | --- | --- | --- | --- | --- | --- | --- | --- | --- | --- | --- | --- | --- | --- | --- | --- | --- | --- |
| CCN(CC)CCCCN1c2ccccc2CCc2ccccc21 | 0.41 | 100 | 0.57 | 95 | 62 | 95 | 0.39 | 100 | 100 | 0.57 | 100 | 99 | 64 |  |  |  |  |  |  |
| CCN(CC)CCCCCN1c2ccccc2CCc2ccccc21 | 0.48 |  | 0.36 |  |  |  | 0.44 |  |  | 0.82 |  |  |  |  |  |  |  |  |  |
| c1ccc2c(c1)Sc1ccccc1N2CCCCN1CCOCC1 | 0.32 |  | 0.37 |  |  |  | 0.39 |  |  | 0.81 |  |  |  |  |  |  |  |  |  |
| CN(C)CCCCN1c2ccccc2CCc2ccccc21 | 0.26 | 96 | 0.52 | 73 | 59 | 70 | 0.23 | 100 | 99 | 0.62 | 95 | 99 | 43 |  |  |  |  |  |  |
| c1ccc2c(c1)CCc1ccccc1N2CCCCN1CCCC1 | 0.42 | 100 | 0.51 | 98 | 58 | 96 | 0.32 | 100 | 100 | 0.66 | 100 | 99 | 64 |  |  |  |  |  |  |
| CN(CCCCN1c2ccccc2CCc2ccccc21)Cc1ccccc1 |  | 60 |  | 32 | 30 | 22 |  | 33 | 20 |  | 41 | 10 | 20 |  |  |  |  |  |  |
| CN1CCN(CCCCN2c3ccccc3Sc3ccccc32)CC1 | 0.48 |  | 0.49 |  |  |  | 0.4 |  |  | 0.98 |  |  |  |  |  |  |  |  |  |
| CN1CCN(CCCCN2c3ccccc3CCc3ccccc32)CC1 | 0.54 |  | 0.66 |  |  |  | 0.52 |  |  |  |  |  |  |  |  |  |  |  |  |
| c1ccc(CN(CCCCN2c3ccccc3CCc3ccccc32)Cc2ccccc2)cc1 |  | 13 |  | 17 | 11 | 22 |  | 13 | 8 |  | 19 | 6 | 14 |  |  |  |  |  |  |
| c1ccc2c(c1)Sc1ccccc1N2CCCCN1CCCC1 | 0.25 | 96 | 0.51 | 70 | 38 | 67 | 0.21 | 100 | 99 | 0.5 | 95 | 99 | 33 |  |  |  |  |  |  |
| CCN(CC)CCCCN1c2ccccc2Sc2ccccc21 |  | 100 | 0.41 | 38 | 26 | 30 |  | 100 | 99 | 0.41 | 100 | 31 | 17 | 0.23 | 0.29 |  |  |  |  |
| c1ccc2c(c1)CCc1ccccc1N2CCCCCCN1CCCC1 | 0.54 |  | 0.6 |  |  |  | 0.57 |  |  | 0.92 |  |  |  |  |  |  |  |  |  |
| COc1ccc(CCN(C)CCCC(C#N)(c2ccc(OC)c(OC)c2)C(C)C)cc1OC (configuration not stated) [VERAPAMIL] |  |  |  |  |  |  | 0.51 |  |  |  |  |  |  |  |  | 0.61 | 0.63 |  |  |
| c1ccc2c(c1)CCc1ccccc1N2CCCCCN1CCCC1 | 0.55 |  | 0.37 |  |  |  | 0.48 |  |  | 0.59 |  |  |  |  |  |  |  |  |  |
| CCN(CC)CCCCCCN1c2ccccc2CCc2ccccc21 | 0.59 |  | 0.72 |  |  |  | 0.48 |  |  |  |  |  |  |  |  |  |  |  |  |
| c1ccc2c(c1)CCc1ccccc1N2CCCCN1CCOCC1 | 0.54 |  | 0.89 |  |  |  | 0.31 |  |  | 0.78 |  |  |  |  |  |  |  |  |  |
| CN(CCCCN1c2ccccc2Sc2ccccc21)Cc1ccccc1 |  | 35 |  | 18 | 13 | 0 |  | 62 | 27 |  | 13 | 14 | 0 |  |  |  |  |  |  |
| c1ccc2c(c1)Sc1ccccc1N2CCCCN1CCCCC1 | 0.52 |  | 0.68 |  |  |  | 0.49 |  |  | 0.83 |  |  |  |  |  |  |  |  |  |
| c1ccc2c(c1)CCc1ccccc1N2CCCCN1CCCCC1 | 0.54 |  | 0.36 |  |  |  | 0.45 |  |  | 0.73 |  |  |  |  |  |  |  |  |  |
| c1ccc(CN(CCCCN2c3ccccc3Sc3ccccc32)Cc2ccccc2)cc1 |  | 22 |  | 10 | 7 | 3 |  | 25 | 16 |  | 9 | 12 | 0 |  |  |  |  |  |  |
| C1=Cc2ccccc2N(CCCCN2CCCC2)c2ccccc21 | 0.49 |  | 0.59 |  |  |  | 0.33 |  |  | 0.74 |  |  |  |  |  |  |  |  |  |
| CCN(CC)CCCCN1c2ccccc2C=Cc2ccccc21 | 0.33 |  | 0.39 |  |  |  | 0.53 |  |  | 0.6 |  |  |  |  |  |  |  |  |  |
| CN(C)CCCCN1c2ccccc2Sc2ccccc21 |  | 92 |  | 27 | 17 | 31 |  | 100 | 97 |  | 92 | 30 | 2 |  |  |  | 0.51 | 0.28 | 0.23 |
